Common to all, as to assay type: functional, cell-based
A short description of assay [1]: Antiproliferative activity against mouse Colon 26-L5 cells assessed as cell viability after 72 hrs by MTT assay. For orientation: Tetrazolium dyes change colour on reduction, which living cells bring about.
The test system of another assay is HT-1080. Description: Antiproliferative activity against human HT1080 cells assessed as cell viability after 72 hrs by MTT assay. As to conditions: HT-1080, 72 h. The essentials: (§1)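 MTT viability assay. HT-1080 and B-16 BL6 were kept in Eagle's MEM, colon 26-L5 in RPMI, all with 10% FCS, 0.1% NaHCO3 and 2 mM glutamine. 2500 cells/well were attached for 24 h at 37 °C, 5% CO2, then exposed 72 h to graded concentrations (DMSO stock, final DMSO <0.1%). MTT was added for 2 h, formazan read at 540 nm, and IC50 taken from means of four wells.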

A short description of assay [2]: Antiproliferative activity against mouse B16-BL6 cells assessed as cell viability after 72 hrs by MTT assay. As to conditions: B16-BL6, 72 h. In a few lines:
as §1

From ChEMBL document CHEMBL1155759, “New spirostanol steroids and steroidal saponins from roots and rhizomes of Dracaena angustifolia and their antiproliferative activity” (J Nat Prod, 2001) come the findings set out here.

Where a name gives a salt, the structure may show the parent alone.

Broadly, the IC50 is the concentration that gives 50% inhibition. Take `C=C1CO[C@@]2(O[C@H]3C[C@H]4[C@@H]5CC=C6C[C@@H](O)C[C@@H](O[C@@H]7OC[C@H](O)[C@H](O[C@@H]8OC[C@@H](O)[C@H](OC(C)=O)[C@H]8O)[C@H]7O[C@@H]7O[C@@H](C)[C@H](OC(C)=O)[C@@H](OC(C)=O)[C@H]7OC(C)=O)[C@]6(C)[C@H]5CC[C@]4(C)[C@H]3[C@@H]2C)[C@@H](O)[C@H]1O[C@@H]1O[C@H](C)[C@H](O)[C@H](O)[C@H]1O` [NAMONIN A]: the IC50 was 26.6 µM in assay [1], 0.2 µM with HT-1080 and 9.7 µM in assay [2].
`CC1CC[C@@]2(OC1)O[C@H]1C[C@@]3(O)[C@@H]4CC=C5C[C@@H](O)C[C@@H](O)[C@]5(C)[C@H]4CC[C@]3(C)[C@H]1[C@@H]2C` (single isomer, unassigned) [NAMOGENIN B]: the IC50 (in assay [1]; with HT-1080; in assay [2]) was above 100 µM each time.
`C=C(CCC1=C(C)[C@H]2[C@H](C[C@H]3[C@@H]4CC=C5C[C@@H](O)C[C@@H](O[C@@H]6OC[C@H](O)[C@H](O)[C@H]6O[C@@H]6O[C@@H](C)[C@H](O)[C@@H](O)[C@H]6O)[C@]5(C)[C@H]4CC[C@@]32C)O1)CO[C@@H]1O[C@H](CO)[C@@H](O)[C@H](O)[C@H]1O`: the IC50 (in assay [1]; in the assay with HT-1080; in assay [2]) was above 100 µM throughout.
For `COc1cccc2c1C(=O)c1c(O)c3c(c(O)c1C2=O)C[C@@](O)(C(=O)CO)C[C@@H]3O[C@H]1C[C@H](N)[C@H](O)[C@H](C)O1` [DOXORUBICIN HYDROCHLORIDE], the IC50 (in the assay with HT-1080; in assay [2]) was 0.2 µM each time.
Turning to `C=C1CO[C@@]2(O[C@H]3C[C@H]4[C@@H]5CC=C6C[C@@H](O)C[C@@H](O[C@@H]7OC[C@H](O)[C@H](O)[C@H]7O[C@@H]7O[C@@H](C)[C@H](OC(C)=O)[C@@H](OC(C)=O)[C@H]7OC(C)=O)[C@]6(C)[C@H]5CC[C@]4(C)[C@H]3[C@@H]2C)[C@@H](O)[C@H]1O[C@@H]1O[C@H](C)[C@H](O)[C@H](O)[C@H]1O`, the IC50 in assay [1] came out at 30.2 µM; with HT-1080, 3.8 µM; in assay [2], 20.9 µM.
On to `C=C1CO[C@@]2(O[C@H]3C[C@H]4[C@@H]5CC=C6C[C@@H](O)C[C@@H](O[C@@H]7OC[C@H](O)[C@H](O)[C@H]7O[C@@H]7O[C@@H](C)[C@H](OC(C)=O)[C@@H](O)[C@H]7O)[C@]6(C)[C@H]5CC[C@]4(C)[C@H]3[C@@H]2C)[C@@H](O)[C@H]1O[C@@H]1O[C@H](C)[C@H](O)[C@H](O)[C@H]1O` [NAMONIN D], for which the IC50 in assay [1] was 97.4 µM; in the assay on HT-1080, 21.6 µM; in assay [2], 42.4 µM.
`C=C1CC[C@@]2(OC1)O[C@H]1C[C@@]3(O)[C@@H]4CC=C5C[C@@H](O)C[C@@H](O)[C@]5(C)[C@H]4CC[C@]3(C)[C@@]1(O)[C@@H]2C` [NAMOGENIN C]: the IC50 (in assay [1]; with HT-1080; in assay [2]) was above 100 µM each time.
Take `C=C1CO[C@@]2(O[C@H]3C[C@H]4[C@@H]5CC=C6C[C@@H](O)C[C@@H](O[C@@H]7OC[C@H](O)[C@H](O[C@@H]8OC[C@@H](OC(C)=O)[C@H](O)[C@H]8O)[C@H]7O[C@@H]7O[C@@H](C)[C@H](OC(C)=O)[C@@H](OC(C)=O)[C@H]7OC(C)=O)[C@]6(C)[C@H]5CC[C@]4(C)[C@H]3[C@@H]2C)[C@@H](O)[C@H]1O[C@@H]1O[C@H](C)[C@H](O)[C@H](O)[C@H]1O` [NAMONIN B]: the IC50 in assay [1] is 27.7 µM; in the assay with HT-1080, 0.3 µM; in assay [2], 11.8 µM.
As to `C=C1CO[C@@]2(O[C@H]3C[C@H]4[C@@H]5CC=C6C[C@@H](O)C[C@@H](O[C@@H]7OC[C@H](O)[C@H](O)[C@H]7O[C@@H]7O[C@@H](C)[C@H](O)[C@@H](O)[C@H]7O)[C@]6(C)[C@H]5CC[C@]4(C)[C@H]3[C@@H]2C)[C@@H](O)[C@H]1O[C@@H]1O[C@H](C)[C@H](O)[C@H](O)[C@H]1O` [NAMONIN C], the results for the IC50 (in assay [1]; in the assay on HT-1080; in assay [2]) were above 100 µM, 27.7 µM and above 100 µM, respectively.
`C=C1CO[C@@]2(O[C@H]3C[C@H]4[C@@H]5CC=C6C[C@@H](O)C[C@@H](O[C@@H]7OC[C@H](O)[C@H](O[C@@H]8OC[C@@H](O)[C@H](O)[C@H]8O)[C@H]7O[C@@H]7O[C@@H](C)[C@H](OC(C)=O)[C@@H](OC(C)=O)[C@H]7OC(C)=O)[C@]6(C)[C@H]5CC[C@]4(C)[C@H]3[C@@H]2C)[C@@H](O)[C@H]1O[C@@H]1O[C@H](C)[C@H](O)[C@H](O)[C@H]1O`: the concentration for half-maximal inhibition (IC50) in assay [1] amounted to 22.1 µM; with HT-1080, 0.6 µM; in assay [2], 11.9 µM.
On the same counts, the results for `O=c1[nH]cc(F)c(=O)[nH]1` [FLUOROURACIL] are 0.5 µM, 1.5 µM and 0.6 µM.
As to `CC(=O)O[C@H]1CO[C@@H](O[C@@H]2C[C@H](O)CC3=CC[C@H]4[C@@H]5C[C@@H]6OC(CC[C@@H](C)CO[C@@H]7O[C@H](CO)[C@@H](O)[C@H](O)[C@H]7O)=C(C)[C@@H]6[C@@]5(C)CC[C@@H]4[C@]32C)[C@H](O[C@@H]2O[C@@H](C)[C@H](O)[C@@H](O)[C@H]2O)[C@H]1O[C@@H]1OC[C@@H](O)[C@H](O)[C@H]1O` [NAMONIN E], the IC50 in assay [1] is above 100 µM; in the assay on HT-1080 it was 21.8 µM; in assay [2], above 100 µM.
Consider `C=C1CO[C@@]2(O[C@H]3C[C@H]4[C@@H]5CC=C6C[C@@H](O)C[C@@H](O[C@@H]7OC[C@H](O)[C@H](O[C@@H]8OC[C@@H](O)[C@H](O)[C@H]8O)[C@H]7O[C@@H]7O[C@@H](C)[C@H](OC(C)=O)[C@@H](OC(C)=O)[C@H]7OC(C)=O)[C@]6(C)[C@H]5CC[C@]4(C)[C@H]3[C@@H]2C)[C@@H](O)[C@H]1O`, for which the IC50 in assay [1] amounted to 76.6 µM; in the assay on HT-1080, 11.1 µM; in assay [2] it was 28.4 µM.
Taken in the same sequence, the figures for `C=C1CO[C@@]2(O[C@H]3C[C@H]4[C@@H]5CC=C6C[C@@H](O)C[C@@H](O[C@@H]7OC[C@H](O)[C@H](O)[C@H]7O[C@@H]7O[C@@H](C)[C@H](O)[C@@H](O)[C@H]7O)[C@]6(C)[C@H]5CC[C@]4(C)[C@H]3[C@@H]2C)[C@@H](O)[C@H]1O` were 5.3 µM, 56.5 µM and 4.2 µM.
Regarding `C=C1CC[C@@]2(OC1)O[C@H]1C[C@H]3[C@@H]4CC=C5C[C@@H](O)C[C@@H](O[C@@H]6OC[C@H](O)[C@H](O)[C@H]6O)[C@]5(C)[C@H]4CC[C@]3(C)[C@H]1[C@@H]2C`, the values for the half-inhibitory concentration (IC50) (in assay [1]; with HT-1080; in assay [2]) were 77.2 µM, 40 µM and 47.9 µM, respectively.
Taken in the same sequence, the figures for `CC1CC[C@@]2(OC1)O[C@H]1C[C@@]3(O)[C@@H]4CC=C5C[C@@H](O)C[C@@H](O)[C@]5(C)[C@H]4CC[C@]3(C)[C@@]1(O)[C@@H]2C` (mixture of isomers) [(25R,S)-NAMOGENIN A] were above 100 µM, above 100 µM and above 100 µM.
As for `C=C1CC[C@@]2(OC1)O[C@H]1C[C@H]3[C@@H]4CC=C5C[C@@H](O)C[C@@H](O[C@@H]6OC[C@H](O)[C@H](O)[C@H]6O[C@@H]6O[C@@H](C)[C@H](O)[C@@H](O)[C@H]6O)[C@]5(C)[C@H]4CC[C@]3(C)[C@H]1[C@@H]2C`, the results for the half-maximal inhibitory concentration (IC50) (in assay [1]; in the assay on HT-1080; in assay [2]) were 95.3 µM, 42.1 µM and 41.2 µM, respectively.
